Measured values taken from ChEMBL document CHEMBL4177559, “Design, Synthesis, and Evaluation of a Series of Novel Benzocyclobutene Derivatives as General Anesthetics” (J Med Chem, 2017).

Tests used:
[1] = tested on: Mus musculus; assay: Anesthetic activity in iv dosed ICR mouse assessed as anesthetic duration time by measuring loss of righting reflex administered as single bolus dose; type: functional
In short: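 Fasted ICR mice (18−22 g, 10 per group) received a single ~10 s lateral tail-vein bolus in 5% DMSO/5−10% Solutol HS-15/saline. Duration was the time from dosing to recovery of righting reflex, recorded at the dose giving 100% loss of righting reflex.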

[2] = tested on: Mus musculus; assay: Anesthetic activity in iv dosed ICR mouse assessed as onset time for loss of righting reflex administered as single bolus dose; type: functional
In short: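 ICR mice (fasted, 18−22 g, 10 per dose group, 7−9 groups) got one tail-vein iv bolus (~10 s) in 5% DMSO/5−10% Solutol HS-15/85−90% saline. Onset was the time from dosing to loss of righting reflex.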

[3] = Therapeutic index, ratio of LD50 for toxicity in ICR mouse to ED50 for anesthetic effect in ICR mouse; type: organism-based; conditions: in vivo, read-out: Ratio LD50/ED50
In short: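 Fasted ICR mice (18−22 g, male and female), 7−9 dose groups of 10, given a single ~10 s iv bolus into the lateral tail vein in 5% DMSO, 5−10% Solutol HS-15, 85−90% saline. Loss of righting reflex scored; ED50 and LD50 derived by nonlinear fitting; TI = LD50/ED50.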

[4] = tested on: Mus musculus; assay: Anesthetic activity in iv dosed ICR mouse assessed as dose required to produce anesthesia administered as single bolus dose; type: functional
In short: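 Fasted ICR mice (18−22 g, male and female) were randomised into 7−9 dose groups of 10 each. Each received one intravenous bolus over about 10 s in the lateral tail vein. Vehicle was 5% DMSO, 5−10% Solutol HS-15 and 85−90% saline. The endpoint was loss of righting reflex, and ED50 was derived by nonlinear fitting of dose–response.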

[5] = Clearance in Sprague-Dawley rat at 1 mg/kg, iv administered as single dose; type: ADME, organism-based; conditions: in vivo
[6] = AUC in Sprague-Dawley rat at 1 mg/kg, iv administered as single dose; type: ADME, organism-based; conditions: in vivo
[7] = tested on: Rattus norvegicus; assay: Cmax in Sprague-Dawley rat at 1 mg/kg, iv administered as single dose; type: ADME, organism-based; set-up: dose 1 mg/kg, route intravenous; conditions: in vivo

Row | clearance [5] | SMILES | Time [1] | Time [2] | selectivity ratio [3] | ED50 [4] | AUC [6] | Cmax [7]
1 |  | CC(C)c1ccc2c(c1O)C(C)(N=[N+]=[N-])C2 (racemic) | 381.7 s | <10 s | 5.9 | 9.4 mg/kg |  | 
2 | 67 mL/min/kg | CC(C)c1ccc2c(c1O)[C@@H](C)C2 |  |  |  |  |  | 
3 | 77 mL/min/kg | CC(C)c1ccc2c(c1O)[C@H](C)C2 |  |  |  |  |  | 
4 |  | CC(C)c1cccc(C(C)C)c1O [PROPOFOL] | 303.2 s | <10 s | 2.7 |  | 77 ng·h/mL | 384 ng/mL
